Data published in ChEMBL document CHEMBL2169848, “Synthesis physicochemical profile and PAMPA study of new NO-donor edaravone co-drugs” (Bioorg Med Chem, 2012).
Activity calls are given as the source filed them. The calls are words filed in the database; no cut-off is given here.

Legend:
[1] = test system: Thoracic aorta; experiment: Vasodilatory activity in Wistar rat thoracic aorta assessed as inhibition of L-phenylephrine-induced contraction in presence of 1 uM 1H-[1,2,4]oxadiazolo[4,3-a]quinoxalin-1-one; assay type: functional, tissue-based
How it was run: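 Same rat aorta strip protocol with 1 µM L-phenylephrine precontraction. 1 µM ODQ was added 5 min before contraction, pre-incubating for at least 30 min before the vasodilator. Isometric recording; EC50 (±SEM) in µM from at least five experiments.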

[2] = test system: Thoracic aorta; experiment: Vasodilatory activity in Wistar rat denuded thoracic aorta assessed as inhibition of L-phenylephrine-induced contraction; assay type: functional, tissue-based
How it was run: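 Endothelium-denuded thoracic aorta strips from male Wistar rats (180–200 g) in gassed Krebs-type buffer at 37 °C, pH 7.4. Strips equilibrated 1.5 h, then contracted with 1 µM L-phenylephrine. Cumulative concentrations added at plateau and isometric tension recorded. EC50 (±SEM) in µM from at least five experiments.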

[3] = Half life in 5% DMSO/0.1 M KCl by RP-HPLC analysis; assay type: physicochemical; conditions: for half-life: 5% DMSO/0.1 M KCl
How it was run: (§1)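 10 mM DMSO stock added to water with 0.1 M KCl to give 5% DMSO (v/v), then filtered. Room temperature. Compound followed by RP-HPLC (C18, methanol/water gradient, 240 nm), calibration 1–200 µM. Half-life from n = 3.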

[4] = test system: Mus musculus; experiment: Induction of nitrite release in mouse assessed as nitrite AUC (0 to 24 hrs) at 10 mg/kg, po measured over 24 hrs by LC-MS/MS analysis; assay type: organism-based; design: time < 24 hr, dose 10 mg/kg, route oral; conditions: in vivo
How it was run: (§2)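 Mice dosed orally at 10 mg/kg in imwitor742/tween80 50/50; blood drawn at fixed times over 24 h and precipitated with 3 volumes acetonitrile. Nitrite converted to naphtotriazole with DAN (1 mM, 10 µL per 200 µL sample) at room temperature and measured by LC-MS/MS against a 0.01-10 µM NAT calibration; basal level and conversion factor from spikes; AUC0-24h.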

[5] = Half life in Wistar rat liver homogenate at 200 uM by RP-HPLC analysis; assay type: ADME, tissue-based
How it was run: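 Liver from male Wistar rats (200–250 g), 20% homogenate spun at 8000g. Incubated at 37 °C in Tris-HCl/KCl 100/150 mM, pH 7.4, with 6.4 mg protein/mL, 2 mM GSH and 1 mM NADPH. Compound 200 µM final, added from a 10 mM acetonitrile stock. Aliquots deproteinized with cold acetonitrile and analysed by RP-HPLC. Half-life from n = 3.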

[6] = Half life in 0.1 M HCl/MeOH 60/40 (v/v) mixture by RP-HPLC analysis; assay type: physicochemical
How it was run: (§3)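 Methanolic compound solution (0.5 mM, 2 mL) diluted to 10 mL with 0.1 M HCl/MeOH 60/40 (v/v) and kept at 37 °C. Aliquots taken at intervals and analysed by RP-HPLC (C18, acetonitrile/water gradient, 240 nm) with calibration over 1–200 µM. Half-life from n = 3.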

[7] = Lipophilicity, log P of the compound in octanol-buffer at pH 7 by HPLC analysis; assay type: physicochemical
How it was run: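 Retention measured by isocratic RP-HPLC on an RP-amide-C16 column at 30 °C. Mobile phase was pH 7.0 phosphate buffer/methanol, 30–70%, ionic strength 20 mM; uracil used as dead-time marker. log kw extrapolated from at least four methanol ratios, each injected at least three times. Converted to logPoct via a reference line of 63 compounds.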

[8] = Half life in human serum at 250 uM by RP-HPLC analysis; assay type: ADME, cell-free
How it was run: (§4)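 Compound added from a 10 mM methanol stock to human serum (male AB plasma) at 37 °C, final 250 µM. Aliquots taken at intervals and deproteinized with acetonitrile containing 0.1% TFA, then centrifuged and filtered. Analysed by RP-HPLC. Half-life from n = 3.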

[9] = Stability in 5% DMSO/0.1 M KCl by RP-HPLC analysis; assay type: physicochemical; how it was run: as §1
[10] = Stability in 0.1 M HCl/MeOH 60/40 (v/v) mixture by RP-HPLC analysis; assay type: physicochemical; conditions: buffer; how it was run: as §3
[11] = test system: Serum; experiment: Stability in human serum at 250 uM by RP-HPLC analysis; assay type: ADME, cell-free; how it was run: as §4
[12] = test system: Liver; experiment: Induction of nitrite production in Wistar rat liver homogenate at 200 uM after 5 hrs by griess method; assay type: functional, tissue-based
How it was run: (§5)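 Male Wistar rat liver homogenate (6.4 mg protein/mL; 2 mM GSH, 1 mM NADPH; Tris-HCl/KCl pH 7.4; 37 °C) with compound at 200 µM final. Deproteinized filtrate mixed with Griess reagent: nitrite after 10 min at 37 °C; nitrite+nitrate after VCl3 reduction, 45 min at 37 °C. Absorbance at 540 nm, calibration 1–100 µM. Expressed as %mol per mol compound, n = 3.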

[13] = test system: Liver; experiment: Induction of nitrate production in Wistar rat liver homogenate at 200 uM after 5 hrs by griess method; assay type: functional, tissue-based; how it was run: as §5
[14] = test system: Liver; experiment: Induction of nitrite production in Wistar rat liver homogenate at 200 uM by griess method; assay type: functional, tissue-based; conditions: TDE = time-dependent effect; how it was run: as §5
[15] = test system: Liver; experiment: Induction of nitrate production in Wistar rat liver homogenate at 200 uM by griess method; assay type: functional, tissue-based; conditions: TDE = time-dependent effect; how it was run: as §5
[16] = Permeability of the compound by PAMPA-HDM method; assay type: ADME
How it was run: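 96-well polycarbonate filters impregnated with 5% hexadecane in hexane. Donor held compound in water with 5% DMSO and 100 mM KCl; acceptor held the same medium. Incubated at room temperature with shaking at 150 rpm for 1–6 h. Both compartments quantified by RP-HPLC. logPe and retention R calculated with correction for hydrolysis; membrane integrity checked by electrical resistance.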

[17] = test system: Mus musculus; experiment: AUC (0 to 24 hrs) in mouse assessed isosorbide mononitrate as at 10 mg/kg, po after 24 hrs; assay type: ADME, organism-based, Plasma; design: time < 24 hr, dose 10 mg/kg, route oral; conditions: in vivo; how it was run: as §2

SMILES | EC50 [1] | inhibition [2] | half-life [3] | half-life at 200 µM [5] | half-life [6] | logD [7] | half-life at 250 µM [8] | other results
O=[N+]([O-])OCCCO [ABRUCOMSTAT] | > 100 µM | Dose-dependent effect |  |  |  |  |  | EC50 [2]: 4 µM
O=C(O)CCCCCO[N+](=O)[O-] | > 100 µM | Dose-dependent effect |  |  |  |  |  | 
Cc1cc(OC(=O)OCCCO[N+](=O)[O-])n(-c2ccccc2)n1 |  |  | 780 min | < 1 min | 84 min | 3.35 | < 1 min | AUC [4]: 964 µM·min
CC1=NN(c2ccccc2)C(=O)C1 [EDARAVONE] |  |  |  |  |  | 1.44 |  | Stability [9]: Stable; Stability [10]: Stable; Stability [11]: Stable
O=C(O)c1ccc(OCCCO[N+](=O)[O-])cc1 |  | Dose-dependent effect |  |  |  |  |  | 
Cc1cc(OC(=O)C(C)(C)CCC(CO[N+](=O)[O-])O[N+](=O)[O-])n(-c2ccccc2)n1 (stereo unspecified) | > 100 µM | Dose-dependent effect | 960 min | 3 min | 600 min | 4.04 | 16.2 min | Activity [12]: Active; Activity [13]: Active; Activity [14]: tde; Activity [15]: tde; EC50 [2]: 2.5 µM
Cc1cc(OC(=O)CCCC(CO[N+](=O)[O-])O[N+](=O)[O-])n(-c2ccccc2)n1 (stereo unspecified) |  |  | 600 min | < 1 min | 42 min | 3.95 | < 1 min | 
Cc1cc(OC(=O)CCCCCO[N+](=O)[O-])n(-c2ccccc2)n1 |  |  | 1860 min | < 1 min | 60 min | 3.79 | < 1 min | 
CC(C)(CO[N+](=O)[O-])C(=O)O | > 100 µM | Dose-dependent effect |  |  |  |  |  | EC50 [2]: 13 µM
Cc1cc(OC(=O)c2ccc(CC(CO[N+](=O)[O-])O[N+](=O)[O-])cc2)n(-c2ccccc2)n1 (stereo unspecified) |  |  |  | < 1 min | 480 min | 4.88 | 7.1 min | log Pe [16]: ND(Insoluble); Activity [12]: Active; Activity [13]: Active; t1/2 [3]: ND(Insoluble)
Cc1cc(OC(=O)c2ccc(OCCCO[N+](=O)[O-])cc2)n(-c2ccccc2)n1 |  |  |  | < 1 min | 2100 min | 4.74 | 5 min | log Pe [16]: ND(Insoluble); t1/2 [3]: ND(Insoluble)
O=[N+]([O-])O[C@H]1CO[C@H]2[C@@H]1OC[C@H]2O[N+](=O)[O-] [ISOSORBIDE DINITRATE] |  |  |  |  |  |  |  | AUC [17]: 2352 µM·min
